SMILES strings stand for the structures.

The test system of test [1] is Aorta. Description: Vasodilatory activity in Sprague-Dawley rat aortic rings with endothelium assessed as inhibition of phenylephrine-induced vasoconstriction relative to phenylephrine. The class given is functional. The essentials: (§1)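 Endothelium-intact aortic rings from male Sprague-Dawley rats (4–6 months, ~250 g) were equilibrated for ≥1 h and then contracted isometrically with phenylephrine. Once tone stabilized (~20 min), compound was added cumulatively at 15–20 min intervals until relaxation reached steady state, with vehicle-only tissues run in parallel. Emax was taken as % of the PE contraction, and EC50 came from nonlinear regression of the concentration-response curve.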

Test [2] has as its system Aorta. As to the kind of experiment: Vasodilatory activity in Sprague-Dawley rat aortic rings with endothelium assessed as inhibition of phenylephrine-induced vasoconstriction. The format is functional, tissue-based. The essentials:
as §1

Regarding `Cc1no[n+]([O-])c1COc1cc(O)cc(O)c1C(=O)/C=C/c1ccc2c(c1)OCO2`, the Emax in test [1] amounted to 100%. Further, in test [2], the Activity result is “Dose-dependent effect” and the EC50 amounted to 8.9 µM.
Turning to `Cc1c(COc2cc(O)cc(O)c2C(=O)/C=C/c2ccc3c(c2)OCO3)no[n+]1[O-]`, in test [1], the Emax is 95.7%. Besides, in test [2], the Activity result is “Dose-dependent effect” and the EC50 stood at 12.1 µM.
For the compound `O=C(/C=C/c1ccc2c(c1)OCO2)c1c(O)cc(O)cc1OCCO[N+](=O)[O-]`, the Emax in test [1] amounted to 103%. In addition, in test [2], the Activity result is “Dose-dependent effect” and the EC50 amounted to 13.4 µM.
The corresponding values for `Cc1c(COc2cc(O)c(C(=O)/C=C/c3ccc4c(c3)OCO4)c(OCCO[N+](=O)[O-])c2)no[n+]1[O-]` are 96%, “Dose-dependent effect” and 9.4 µM.
The like results for `COC(=O)C1=C(C)NC(C)=C(C(=O)OCCOc2cc(O)cc(O)c2C(=O)/C=C/c2cccc(Br)c2)C1c1cccc([N+](=O)[O-])c1` (configuration not stated) were, in that order, 102%, “Dose-dependent effect” and 6.4 µM.
The like results for `COC(=O)C1=C(C)NC(C)=C(C(=O)OCCOc2cc(O)cc(O)c2C(=O)/C=C/c2ccc3c(c2)OCO3)C1c1cccc([N+](=O)[O-])c1` (configuration not stated) were, in that order, 98.6%, “Dose-dependent effect” and 9.3 µM.
For `O=C(/C=C/c1ccc2c(c1)OCO2)c1c(OCCO[N+](=O)[O-])cc(OCCO[N+](=O)[O-])cc1OCCO[N+](=O)[O-]`, in test [1], the Emax stood at 104%. Besides, in test [2], the Activity entry is “Dose-dependent effect” and the EC50 came out at 8.4 µM.
The like results for `COC(=O)C1=C(C)NC(C)=C(C(=O)OCCOc2cc(O)ccc2C(=O)/C=C/c2ccc3c(c2)OCO3)C1c1cccc([N+](=O)[O-])c1` (configuration not stated) were, in that order, 103%, “Dose-dependent effect” and 9.7 µM.
The corresponding values for `COC(=O)C1=C(C)NC(C)=C(C(=O)OCCOc2cc(O)cc(O)c2C(=O)/C=C/c2ccc(O)cc2)C1c1cccc([N+](=O)[O-])c1` (configuration not stated) are 104%, “Dose-dependent effect” and 2.9 µM.
